Measurements: ChEMBL document CHEMBL1155493, “Synthesis of new cis-fused tetrahydrochromeno[4,3-b]quinolines and their antiproliferative activity studies against MDA-MB-231 and MCF-7 breast cancer cell lines” (Bioorg Med Chem Lett, 2010)

Assays:
[1] = tested on: MCF7; assay: Antiproliferative activity against human MCF7 cells by MTT assay; type: functional, cell-based
Procedure, shortened: (§1)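 MTT read-out following an earlier published protocol; IC50 values reported, with tamoxifen as the reference compound.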

[2] = tested on: MDA-MB-231; assay: Antiproliferative activity against human MDA-MB-231 cells by MTT assay; type: functional, cell-based; procedure, shortened: as §1

| Structure (SMILES) | IC50 [1] | IC50 [2] |
| --- | --- | --- |
| Cc1coc2c3c(ccc2c1=O)OC[C@H]1[C@@H]3Nc2cc3ccccc3cc2C1(C)C | 9 µM | 9.4 µM |
| COc1ccc2c(c1)C(C)(C)[C@H]1COc3ccc4c(=O)c(C)c(C)oc4c3[C@H]1N2 | > 100 µM | > 100 µM |
| Cc1ccc2c(c1)C(C)(C)[C@H]1COc3ccc4c(=O)c(C)coc4c3[C@H]1N2 | 10.2 µM | > 100 µM |
| Cc1coc2c3c(ccc2c1=O)OC[C@H]1[C@@H]3Nc2ccccc2C1(C)C | 9.6 µM | 93.8 µM |
| Cc1oc2c3c(ccc2c(=O)c1-c1ccccc1)OC[C@H]1[C@@H]3Nc2ccccc2C1(C)C | > 100 µM | > 100 µM |
| Cc1oc2c3c(ccc2c(=O)c1C)OC[C@H]1[C@@H]3Nc2ccccc2C1(C)C | > 100 µM | > 100 µM |
| CC/C(=C(\c1ccccc1)c1ccc(OCCN(C)C)cc1)c1ccccc1 [TAMOXIFEN] | 1 µM | 0.66 µM |
| Cc1ccc2c(c1)C(C)(C)[C@H]1COc3ccc4c(=O)c(-c5ccccc5)c(C)oc4c3[C@H]1N2 | 10 µM | > 100 µM |
| Cc1ccc2c(c1)C(C)(C)[C@H]1COc3ccc4c(=O)c(C)c(C)oc4c3[C@H]1N2 | 94.3 µM | > 100 µM |
| Cc1oc2c3c(ccc2c(=O)c1C)OC[C@H]1[C@@H]3Nc2cc3ccccc3cc2C1(C)C | > 100 µM | > 100 µM |
